Results on nine compounds are retold here after ChEMBL document CHEMBL3817773, “Antibacterial activities of fluorescent nano assembled triphenylamine phosphonium ionic liquids” (Bioorg Med Chem Lett, 2016).

In one series the test system is Enterococcus faecium. Put plainly: Antimicrobial activity against Enterococcus faecium DSMZ 20477 after 18 to 20 hrs by broth dilution method. It is filed as functional. In a few lines:
(§1)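 MICs measured against a panel of ESKAPE-representative strains, including S. aureus SA1199, at concentrations up to 64 mg/L.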
A general note: In broth dilution the organism is exposed to a series of concentrations in liquid medium.

In the next series the test system is Escherichia coli. Put plainly: Antimicrobial activity against Escherichia coli CIP 54.8 after 18 to 20 hrs by broth dilution method. It is filed as functional. The essentials:
as §1

Series [1] relates to Staphylococcus aureus. Put plainly: Antimicrobial activity against Staphylococcus aureus SA1199 after 18 to 20 hrs by broth dilution method. It is filed as functional. The essentials:
as §1

In series [2] the test system is Staphylococcus aureus. Put plainly: Drug uptake in Staphylococcus aureus CIP 76.25 at 2 mg/L after 1.7 to 35 sec by phase contrast microscopic analysis. To be noted: in vivo. Type of series: ADME, organism-based.
Series [3] deals with Staphylococcus aureus. Put plainly: Bactericidal activity against Staphylococcus aureus CIP 76.25 assessed as log reduction in bacterial count at 2 mg/L after 30 mins by time kill assay relative to control. Type of series: functional. The essentials:
(§2)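 Time-kill assay on S. aureus CIP 7625 exposed to 2 mg/L, with untreated control in parallel. Viability was followed by CFU counts over time, and log10 CFU/mL reduction was read at 30 min and 2 h of incubation.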

Series [4] concerns Staphylococcus aureus. Put plainly: Antimicrobial activity against Staphylococcus aureus CIP 76.25 after 18 to 20 hrs by broth dilution method. It is filed as functional. The essentials: as §1
The subject of the next series is HepG2. Put plainly: Cytotoxicity against human HepG2 cells assessed as reduction in cell viability after 24 hrs by WST1 assay. Type of series: cell-based. To be noted: HepG2, 24 h. A general note: Formazan colour is commonly taken as a measure of viable cells.
The test system of series [5] is Staphylococcus aureus. Put plainly: Antimicrobial activity against multi-drug resistant Staphylococcus aureus SA1199B overexpressing NorA after 18 to 20 hrs by broth dilution method. It is filed as functional. The essentials: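 MIC read against the NorA-overproducing S. aureus SA1199B, tested alongside its isogenic parent strain SA1199. Compounds were tested at concentrations up to 64 mg/L.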

Another series deals with Pseudomonas aeruginosa. Put plainly: Antimicrobial activity against Pseudomonas aeruginosa CIP 100720 after 18 to 20 hrs by broth dilution method. Type of series: functional. In a few lines:
as §1

The next series has as its system Klebsiella pneumoniae. Put plainly: Antimicrobial activity against Klebsiella pneumoniae CIP 82.91 after 18 to 20 hrs by broth dilution method. It is filed as functional. In a few lines: as §1
A further series relates to Acinetobacter baumannii. Put plainly: Antimicrobial activity against Acinetobacter baumannii ATCC 19606 after 18 to 20 hrs by broth dilution method. It is filed as functional. The essentials: as §1
The next series deals with Klebsiella aerogenes. Put plainly: Antimicrobial activity against Enterobacter aerogenes ATCC 13048 after 18 to 20 hrs by broth dilution method. It is filed as functional. The essentials: as §1
In series [6] the test system is Staphylococcus aureus. Put plainly: Drug uptake in Staphylococcus aureus CIP 76.25 at 2 mg/L after 1.7 to 35 sec by fluorescence microscopic analysis. It is filed as ADME, organism-based. To be noted: in vivo. In a few lines:
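Uptake was tracked through the intrinsic fluorescence of the triphenylamine moiety, using fluorescence microscopy of bacteria during incubation to follow accumulation kinetics over seconds.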

For series [7], the system named is Staphylococcus aureus. Put plainly: Bactericidal activity against Staphylococcus aureus CIP 76.25 assessed as log reduction in bacterial count at 2 mg/L after 2 hrs by time kill assay relative to control. Type of series: functional. The essentials:
as §2

The test system of series [8] is Staphylococcus aureus. Put plainly: Inhibition of metabolic activity in Staphylococcus aureus CIP 76.25 assessed as inhibition of resazurin reduction to resorufin at 2 mg/L treated for 15 mins measured over 2 to 6 hrs by CellTiter-Blue assay. Type of series: functional, organism-based. In a few lines:
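S. aureus CIP 7625 was treated 15 min with 2 mg/L, then metabolic activity was monitored as the rate of resazurin reduction to resorufin, compared with the untreated control.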
(The colour change of resazurin is a common sign of viable cells or microbes.)

The subject of series [9] is Staphylococcus aureus. Put plainly: Growth inhibition of Staphylococcus aureus CIP 76.25 at 2 mg/L by time kill assay relative to control. Type of series: functional, organism-based. In a few lines:
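S. aureus CIP 7625 proliferation was followed by absorbance at 600 nm, with or without 2 mg/L, against an untreated control curve.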

Each structure is given as a SMILES string. The source made the active and inactive calls. No cut-off for these calls is given here.

For orientation: MIC means the lowest concentration that inhibits growth of the organism. Read a high MIC as a less susceptible organism. A word on the IC50: it is the concentration that gives 50% inhibition. `CCCC[P+](CCCC)(CCCC)CCCCCCOCc1ccc(N(c2ccccc2)c2ccccc2)cc1.[Br-]`: the MIC in the series on Enterococcus faecium was 1 µg/mL; with Escherichia coli it was 16 µg/mL; with Staphylococcus aureus [1], 0.5 µg/mL; against Staphylococcus aureus [4] it was 0.5 µg/mL; against Staphylococcus aureus [5] it was 0.5 µg/mL; with Pseudomonas aeruginosa, above 64 µg/mL. Besides, the MIC against Klebsiella pneumoniae was determined as 8 µg/mL; in the series with Acinetobacter baumannii, 16 µg/mL; against Klebsiella aerogenes, 32 µg/mL. Also, the Drug uptake entry in the series on Staphylococcus aureus [2] and in the series on Staphylococcus aureus [6] was “Active” in each case. The Activity was above 3 log10CFU/ml in the series with Staphylococcus aureus [3] and above 4 log10CFU/ml in the series on Staphylococcus aureus [7]. Also, the IC50 in the series on HepG2 was below 0.124 µg/mL.
For `CCCC[P+](CCCC)(CCCC)CCCCCCOCc1ccc(N(c2ccccc2)c2ccccc2)cc1`, the inhibition result with Staphylococcus aureus [8] was “Active”. In addition, the “growth inhibition (GI)” value in the series with Staphylococcus aureus [9] is “Active”.
As to `CCCC[P+](CCCC)(CCCC)CCCCCCOCc1ccc(N(c2ccccc2)c2ccccc2)cc1.[Cl-]`, the MIC in the series with Enterococcus faecium is 1 µg/mL; in the series on Escherichia coli it was 16 µg/mL; against Staphylococcus aureus [1], 0.5 µg/mL; in the series with Staphylococcus aureus [4], 1 µg/mL; against Staphylococcus aureus [5], 0.5 µg/mL; in the series with Pseudomonas aeruginosa, 32 µg/mL. Moreover, the MIC in the series on Klebsiella pneumoniae, against Acinetobacter baumannii and against Klebsiella aerogenes was 16 µg/mL throughout. In addition, the IC50 with HepG2 is below 0.124 µg/mL.
For the compound `CCCC[P+](CCCC)(CCCC)CCCCCCOC.[Br-]`, the minimum inhibitory concentration (MIC) in the series with Enterococcus faecium, against Escherichia coli, in the series with Staphylococcus aureus [1], with Staphylococcus aureus [4], against Staphylococcus aureus [5] and in the series on Pseudomonas aeruginosa was above 64 µg/mL each time. For the same compound, the MIC against Klebsiella pneumoniae, with Acinetobacter baumannii and with Klebsiella aerogenes was above 64 µg/mL each time. Further, the IC50 in the series on HepG2 worked out at 0.712 µg/mL.
`c1ccc(N(c2ccccc2)c2ccccc2)cc1`: the MIC against Enterococcus faecium, against Escherichia coli, with Staphylococcus aureus [1], in the series with Staphylococcus aureus [4], with Staphylococcus aureus [5] and against Pseudomonas aeruginosa was above 64 µg/mL in each case. Moreover, the MIC against Klebsiella pneumoniae, against Acinetobacter baumannii and against Klebsiella aerogenes was above 64 µg/mL each time. Further, the half-maximal inhibitory concentration (IC50) with HepG2 is below 0.124 µg/mL.
For `CCCC[P+](CCCC)(CCCC)CCCCCCOCc1ccc(N(c2ccccc2)c2ccccc2)cc1.[I-]`, the MIC in the series with Enterococcus faecium came to 2 µg/mL; with Escherichia coli, 16 µg/mL; in the series with Staphylococcus aureus [1], 1 µg/mL; against Staphylococcus aureus [4] it was 1 µg/mL; against Staphylococcus aureus [5], 1 µg/mL; with Pseudomonas aeruginosa it was 32 µg/mL. Moreover, the minimal inhibitory concentration (MIC) turned out to be 16 µg/mL in the series on Klebsiella pneumoniae, 16 µg/mL in the series with Acinetobacter baumannii and 32 µg/mL in the series with Klebsiella aerogenes. Also, the IC50 in the series on HepG2 is below 0.124 µg/mL.
Consider `CCCCCC[P+](CCCC)(CCCC)CCCC.[I-]`, for which the minimal inhibitory concentration (MIC) with Enterococcus faecium, in the series on Escherichia coli, in the series with Staphylococcus aureus [1], against Staphylococcus aureus [4], against Staphylococcus aureus [5] and with Pseudomonas aeruginosa was above 64 µg/mL in each case. Moreover, the MIC in the series on Klebsiella pneumoniae, in the series on Acinetobacter baumannii and with Klebsiella aerogenes was above 64 µg/mL in each case. The IC50 with HepG2 was determined as 0.189 µg/mL.
As to `CCCCCC[P+](CCCC)(CCCC)CCCC.[Br-]`, the minimal inhibitory concentration (MIC) against Enterococcus faecium, in the series on Escherichia coli, with Staphylococcus aureus [1], in the series with Staphylococcus aureus [4], in the series with Staphylococcus aureus [5] and in the series with Pseudomonas aeruginosa was above 64 µg/mL each time. Besides, the MIC against Klebsiella pneumoniae, in the series on Acinetobacter baumannii and against Klebsiella aerogenes was above 64 µg/mL throughout. The IC50 in the series on HepG2 is below 0.124 µg/mL.
Turning to `CCCCCC[P+](CCCC)(CCCC)CCCC.[Cl-]`, the minimal inhibitory concentration (MIC) against Enterococcus faecium, in the series on Escherichia coli, in the series on Staphylococcus aureus [1], against Staphylococcus aureus [4], in the series on Staphylococcus aureus [5] and in the series with Pseudomonas aeruginosa was above 64 µg/mL throughout. The minimum inhibitory concentration (MIC) in the series with Klebsiella pneumoniae, in the series on Acinetobacter baumannii and in the series on Klebsiella aerogenes was above 64 µg/mL each time. Moreover, the IC50 in the series with HepG2 stood at 5.42 µg/mL.
